Our source for the Activity and viability values is ChEMBL document CHEMBL1148162, “Structures of sesquiterpene polyol esters from Celastrus stephanotiifolius with potential tumor-promotion inhibitor activity” (J Nat Prod, 1993).

Holding throughout (format): cell-based
The subject of data set [1] is Raji. Description: Inhibition of 12-O-tetradecanoylphorbol-13-acetate induced EBV-early antigen activation in human Raji cells assessed as EA activation at 1000 molar ratio relative to TPA. Also on record: scale not given: the % may be the effect or the level left. The following applies: human gammaherpesvirus 4. An outline of the steps:
(§1)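 Raji cells stimulated with TPA at 20 ng/ml (32 pM/ml) in the presence of test compound at 10, 100, 500 or 1000 mol ratio to TPA. EBV early antigen activation is reported as a percentage of the TPA-only positive control (100%).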

Data set [2] is described as follows: Cytotoxicity against human Raji cells assessed as cell viability at 100 molar ratio. The following applies: read-out: Activity. Put shortly: (§2)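 Raji cell viability was recorded in the same TPA-induced EBV-EA assay (TPA 20 ng/ml, 32 pM/ml), with compound at 10, 100, 500 or 1000 mol ratio to TPA. Viability is reported as a percentage.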
The subject of data set [3] is Raji. The data set can be described thus: Inhibition of 12-O-tetradecanoylphorbol-13-acetate induced EBV-early antigen activation in human Raji cells assessed as EA activation at 100 molar ratio relative to TPA. On the set-up: scale not given: the % may be the effect or the level left. The following applies: human gammaherpesvirus 4. Put shortly: as §1
Data set [4] is described as follows: Cytotoxicity against human Raji cells assessed as cell viability at 500 molar ratio. The following applies: read-out: Activity. An outline of the steps:
as §2

The test system of data set [5] is Raji. The data set can be described thus: Inhibition of 12-O-tetradecanoylphorbol-13-acetate induced EBV-early antigen activation in human Raji cells assessed as EA activation at 500 molar ratio relative to TPA. Also on record: scale not given: the % may be the effect or the level left. The following applies: human gammaherpesvirus 4. An outline of the steps:
as §1

Data set [6] in a line: Cytotoxicity against human Raji cells assessed as cell viability at 1000 molar ratio. The note with it: read-out: Activity. An outline of the steps: as §2
The test system of data set [7] is Raji. The data set can be described thus: Inhibition of 12-O-tetradecanoylphorbol-13-acetate induced EBV-early antigen activation in human Raji cells assessed as EA activation at 10 molar ratio relative to TPA. On the set-up: scale not given: the % may be the effect or the level left. The following applies: human gammaherpesvirus 4. Put shortly:
as §1

Data set [8] can be described thus: Cytotoxicity against human Raji cells assessed as cell viability at 10 molar ratio. The following applies: read-out: Activity. Put shortly: as §2

Take `CC(=O)O[C@@H]1[C@@H]2[C@@H](OC(C)=O)[C@]3(OC2(C)C)[C@H](C)CC[C@H](OC(C)=O)[C@@]3(C)[C@H]1OC(=O)c1ccccc1`: the Activity in the data set with Raji [1] worked out at 15.3%; in the data set on Raji [3], 90.6%; in the data set on Raji [5], 52.8%; in the data set on Raji [7] it was 100%. In addition, the viability at 100 molar ratio in data set [2] was greater than 80%. In addition, the viability at 500 molar ratio in data set [4] was greater than 80%. Besides, the viability at 1000 molar ratio in data set [6] was determined as 70%. Further, in data set [8], the viability at 10 molar ratio was greater than 80%.
In the case of `CC(=O)O[C@H]1CC[C@@H](C)[C@]23OC(C)(C)[C@H](C[C@H](OC(=O)c4ccccc4)[C@]12C)[C@H]3OC(C)=O`, the Activity came to 26.2% in the data set with Raji [1], 92.1% in the data set with Raji [3], 47.9% with Raji [5] and 100% in the data set with Raji [7]. In addition, the viability at 100 molar ratio in data set [2] was greater than 80%. Further, in data set [4], the viability at 500 molar ratio is greater than 80%. The viability at 1000 molar ratio in data set [6] is 70%. In data set [8], the viability at 10 molar ratio was greater than 80%.
As for `CC(=O)O[C@H]1C[C@@H](C)[C@]23OC(C)(C)[C@H](C[C@H](OC(=O)c4ccccc4)[C@]2(C)[C@H]1OC(C)=O)[C@H]3OC(C)=O`, the Activity came out at 34.2% in the data set with Raji [1], 92.9% in the data set on Raji [3], 65.9% in the data set on Raji [5] and 100% in the data set on Raji [7]. Moreover, the viability at 100 molar ratio in data set [2] was greater than 80%. For the same compound, the viability at 500 molar ratio in data set [4] is greater than 80%. In addition, the viability at 1000 molar ratio in data set [6] amounted to 70%. Besides, the viability at 10 molar ratio in data set [8] was greater than 80%.
As for `CC(=O)O[C@H]1CC[C@@H](C)[C@]23OC(C)(C)[C@H](C[C@H](OC(=O)c4ccccc4)[C@]12C)[C@H]3OC(=O)c1ccccc1`, the Activity in the data set on Raji [1] turned out to be 53.6%; in the data set with Raji [3] it was 100%; with Raji [5], 84.6%; with Raji [7] it was 100%. The viability at 100 molar ratio in data set [2] is greater than 80%. The viability at 500 molar ratio in data set [4] was greater than 80%. Also, the viability at 1000 molar ratio in data set [6] came to 70%. The viability at 10 molar ratio in data set [8] is greater than 80%.
`CC(=O)O[C@H]1C[C@@H](C)[C@@]23C[C@@H](C[C@H](OC(=O)/C=C/c4ccccc4)[C@]2(C)[C@H]1OC(C)=O)C(C)(C)O3`: the Activity with Raji [1] was determined as 25.6%; in the data set on Raji [3], 89.4%; in the data set with Raji [5], 63.1%; in the data set with Raji [7], 100%. The viability at 100 molar ratio in data set [2] was greater than 80%. For the same compound, in data set [4], the viability at 500 molar ratio is greater than 80%. In data set [6], the viability at 1000 molar ratio stood at 70%. Also, the viability at 10 molar ratio in data set [8] is greater than 80%.
Regarding `CC(=O)O[C@H]1C[C@@H](C)[C@@]23C[C@@H](C[C@H](OC(=O)/C=C/c4ccccc4)[C@]2(C)[C@H]1O)C(C)(C)O3`, the Activity in the data set with Raji [1] worked out at 0%; in the data set on Raji [3] it was 86.4%; with Raji [5], 41.6%; in the data set on Raji [7], 100%. In data set [2], the viability at 100 molar ratio is greater than 80%. Also, the viability at 500 molar ratio in data set [4] was greater than 80%. For the same compound, in data set [6], the viability at 1000 molar ratio was 70%. Further, the viability at 10 molar ratio in data set [8] was greater than 80%.
As to `CC(=O)O[C@@H]1[C@H]2[C@@H](O)[C@@H](OC(=O)c3ccccc3)[C@]3(C)[C@@H](OC(=O)c4ccccc4)CC[C@@H](C)[C@@]13OC2(C)C`, the Activity with Raji [1] came out at 0%; in the data set with Raji [3] it was 81.1%; in the data set with Raji [5], 39.3%; in the data set on Raji [7], 100%. Further, in data set [2], the viability at 100 molar ratio was greater than 80%. Besides, in data set [4], the viability at 500 molar ratio was greater than 80%. Also, the viability at 1000 molar ratio in data set [6] stood at 60%. Besides, in data set [8], the viability at 10 molar ratio is greater than 80%.
